Source: ChEMBL document CHEMBL4513216, “Probing the Open Global Health Chemical Diversity Library for Multistage-Active Starting Points for Next-Generation Antimalarials” (ACS Infect Dis, 2020)

Experiment: Toxicity liver stage against HepG2, at 10uM
Type: cell-based
Design: test concentration 10 uM, cell line HepG2-A16-CD81EGFP
Conditions: human, HepG2-A16-CD81EGFP cells; read-out: INHIBITION
Summary of the method: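 Uninfected HepG2-A16-CD81EGFP cells, 3 × 10^3 per well, 1536-well, plated on prespotted compound at 10 μM final, parasite-free screening media added to match infected plates; puromycin 10 μM positive, DMSO 0.5% negative; run in parallel with 48 h PbLuc assay at 37 °C, 5% CO2; viability by CellTiter-Glo luminescence, normalized to controls.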
With `F[C@@H]1CN(CC2CC2)C[C@@H]1OCc1nc2ccc(C(F)(F)F)cc2[nH]1` the cytotoxicity at 10 µM was -6.22%.
With `C[S+](C)[c-]1c(=O)[nH]c(=O)n(CCc2ccc(F)cc2)c1=O` the cytotoxicity at 10 µM was 2.86%.
`CCOC(=O)c1nc(CC(=O)Nc2ccc3cc[nH]c3c2)no1` showed a cytotoxicity at 10 µM of 7.12%.
Compound `CC(C)n1c(=O)c2ccccc2n(CCN2CCCCC2)c1=O` has a cytotoxicity at 10 µM of -16.6%.
In the case of `COCCn1cc(CC(=O)Nc2cc(C)n(C)n2)c2ccccc21`, the cytotoxicity at 10 µM is reported as -1.96%.
`COc1nn(C)cc1C(=O)NCC(=O)Nc1cccnc1` showed a cytotoxicity at 10 µM of -8.75%.
With `CCCc1nnsc1C(=O)NCC1CCN(C(=O)c2ccncc2)CC1` the cytotoxicity at 10 µM was 16.2%.
Compound `O=C(CN1C(=O)CCC1=O)N1Cc2cncnc2C1` has a cytotoxicity at 10 µM of -8.33%.
`COCC(=O)N1CC[C@H]2N(C)CC[C@@]2(C(=O)Nc2ccccc2)CC1` showed a cytotoxicity at 10 µM of 3.48%.
With `CCn1cc(C(=O)Nc2cc(C)ccc2C)cn1` the cytotoxicity at 10 µM was 0.946%.
`CCOCC(=O)N1CCC(Oc2ccc(Cl)cn2)CC1` gave a cytotoxicity at 10 µM of 7.39%.
Work on `CCCC(=O)N1CCC2(CC1)CC(NC(C)=O)c1ccccc1O2` (stereo unspecified) yielded a cytotoxicity at 10 µM of 5.08%.
For `CC(C)C(NC(=O)C1CC1)c1cc(O)nc(-c2cccnc2)n1` (stereo unspecified), the cytotoxicity at 10 µM was 5.18%.
Work on `Cc1nn(CCC(=O)NC2CCCOC2)c(C)c1C` (stereo unspecified) yielded a cytotoxicity at 10 µM of 2.06%.
Compound `c1cncc(CN2CCC(c3csc4nccn34)CC2)c1` has a cytotoxicity at 10 µM of 2.9%.
Compound `O=S(=O)(CCCn1cncn1)Cc1cccc(F)c1` has a cytotoxicity at 10 µM of 2.31%.
With `CN(Cc1ccc(F)cc1)C(=O)c1ccoc1CN1CCNC(=O)C1` the cytotoxicity at 10 µM was -3.57%.
For `CN1CCN(C2CCN(Cc3noc(C4CC4)n3)CC2)C1=O`, the cytotoxicity at 10 µM was 8.54%.
In the case of `CNC(=O)CN(C)S(=O)(=O)c1c(Br)cc2[nH]c(=O)oc2c1Cl`, the cytotoxicity at 10 µM is reported as 1.36%.
`CN(CC(=O)N(C)C(c1ccc(Cl)cc1)c1cccnc1)C1CC1` (stereo unspecified) gave a cytotoxicity at 10 µM of 10.9%.
In the case of `CNC(=O)c1cccc(CN2CCC(N(C)Cc3ncc(C)o3)C2)c1` (stereo unspecified), the cytotoxicity at 10 µM is reported as -103%.
With `Cc1noc(CNc2cc3c(cc2Cl)NC(=O)CO3)n1` the cytotoxicity at 10 µM was 3.07%.
Work on `Cc1cc(NC(=O)N2CCCC(O)C2)nn1-c1ccccc1Cl` (stereo unspecified) yielded a cytotoxicity at 10 µM of 4.99%.
Compound `COc1ccc(C(=O)N(C2CC2)C2CC(=O)NC2=O)cc1` (stereo unspecified) has a cytotoxicity at 10 µM of -10.7%.
For `CC(C)(C)S(=O)(=O)CCNC(=O)NCCCc1cccc(F)c1`, the cytotoxicity at 10 µM was 17%.
For `CC(=O)NCCC(=O)Nc1cccc(N2CCN(CC3CC3)CC2)c1`, the cytotoxicity at 10 µM was -5.62%.
For `CC1CN(CC(=O)NC(=O)NCc2cccs2)CCN1CC(F)(F)F` (stereo unspecified), the cytotoxicity at 10 µM was -0.402%.
With `Cc1ccc(S(=O)(=O)NC(=O)CCc2cscn2)cc1Cl` the cytotoxicity at 10 µM was 8.9%.
Work on `CSc1ccsc1C(=O)NC(C)c1ccc2c(c1)CCC(=O)N2` (stereo unspecified) yielded a cytotoxicity at 10 µM of 1.28%.
`CN(CCC#N)C(=O)CN1CCC(c2cc3ccccc3[nH]2)CC1` showed a cytotoxicity at 10 µM of 4.35%.
`Cc1ccc(C(O)CNC(=O)CCCc2ccccn2)o1` (stereo unspecified) gave a cytotoxicity at 10 µM of 0.166%.
In the case of `CCC(C)c1cc(C(=O)N(CC(=O)NC)c2cccc(F)c2)on1` (stereo unspecified), the cytotoxicity at 10 µM is reported as 6.33%.
`CCC(C)NS(=O)(=O)c1ccc(C(=O)NC2(C#N)CCC2)cc1` (stereo unspecified) gave a cytotoxicity at 10 µM of -7.79%.
Compound `Cc1ccccc1CNc1ccccc1OCC(=O)N1CCOCC1` has a cytotoxicity at 10 µM of -2.38%.
Work on `COCCNC(=O)N1CCCC1COc1ccccc1` (stereo unspecified) yielded a cytotoxicity at 10 µM of 2.04%.
Work on `Cc1nnc(NC(=O)NCCCN2CCC(C(N)=O)CC2)s1` yielded a cytotoxicity at 10 µM of 5.61%.
Compound `CC(=O)N(C)C1CCCc2nc(C)sc21` (stereo unspecified) has a cytotoxicity at 10 µM of -4.97%.
With `O=C(Nc1ccc(F)cc1)C1CSCN1` (stereo unspecified) the cytotoxicity at 10 µM was -2.76%.
`Cc1nc(CN2C(=O)CCC23CCN(Cc2ccco2)CC3)cs1` gave a cytotoxicity at 10 µM of -105%.
With `Cc1nc(N2CCCC2)nc2c1CCN(C(=O)c1ccoc1C)CC2` the cytotoxicity at 10 µM was -111%.
Compound `CNC(=O)C1Cn2ccnc2C2(CCN(Cc3c(C)noc3C)CC2)O1` (stereo unspecified) has a cytotoxicity at 10 µM of -68.6%.
With `Cc1ccc2oc(=O)n(CCC(=O)N3CCCC4(CNC(=O)O4)C3)c2c1` (stereo unspecified) the cytotoxicity at 10 µM was -6%.
For `CN(CCO)C[C@@H]1CN(C(=O)c2cccc(OC(F)F)c2)C[C@@H]1CO`, the cytotoxicity at 10 µM was -0.185%.
For `O=C(CC1CCc2ccccc21)N1CCC(C(=O)O)(n2ccnc2)CC1` (stereo unspecified), the cytotoxicity at 10 µM was 10.7%.
`Cc1ccccc1-n1cc(-c2ccnc(N3CCCC(O)C3)n2)cn1` (stereo unspecified) showed a cytotoxicity at 10 µM of 6.48%.
`CN(C)CC1(O)CCCN(C(=O)c2ccccc2-n2cncn2)C1` (stereo unspecified) showed a cytotoxicity at 10 µM of 2.11%.
Work on `CNC(=O)c1cccnc1N1CCN(Cc2ccccc2)C(CCO)C1` (stereo unspecified) yielded a cytotoxicity at 10 µM of -6.03%.
In the case of `C[C@@H]1CN(Cc2ccncc2)C[C@@]1(O)C1CC1`, the cytotoxicity at 10 µM is reported as -5.08%.
Work on `CCN1CCN(S(=O)(=O)N2CCCCCC2)[C@H]2CS(=O)(=O)C[C@H]21` yielded a cytotoxicity at 10 µM of 1.58%.
In the case of `COc1ccc(C(=O)N2C[C@@H](C(=O)O)[C@H](c3ccccc3C)C2)c(O)c1`, the cytotoxicity at 10 µM is reported as -4.31%.
`Cc1csc(CCCNC(=O)[C@H]2CNC[C@@H](C(=O)N3CCCC3)C2)n1` showed a cytotoxicity at 10 µM of -15.9%.
For `O=C(CCC1CC1)N1C[C@@H](CN2CCCC2)[C@@H](CO)C1`, the cytotoxicity at 10 µM was -4.43%.
In the case of `CCc1csc(C2CCCN(C(=O)c3ccc(=O)n(CC)n3)C2)n1` (stereo unspecified), the cytotoxicity at 10 µM is reported as -1.52%.
In the case of `Cn1ccc(CN2CCC(OCc3ccccc3)CC2)cc1=O`, the cytotoxicity at 10 µM is reported as 0.259%.
`Cc1cc(C)n(CC2CN(CCC(=O)NC3CCCCC3)CCO2)n1` (stereo unspecified) showed a cytotoxicity at 10 µM of -2.95%.
In the case of `CCOc1ncccc1C(=O)N1CCCC1Cn1nc(C)cc1C` (stereo unspecified), the cytotoxicity at 10 µM is reported as -4.45%.
`Cc1ccsc1C(=O)N(C)Cc1ccncc1` gave a cytotoxicity at 10 µM of -4.54%.
Compound `COc1ccc(NC(=O)NCC(O)c2ccccc2F)c(OC)c1` (stereo unspecified) has a cytotoxicity at 10 µM of 3.22%.
Work on `CCNC(c1ccc(Br)cc1)c1cccnc1` (stereo unspecified) yielded a cytotoxicity at 10 µM of -0.1%.
With `N#Cc1cccc(S(=O)(=O)NC(=O)COC2CCCC2)c1` the cytotoxicity at 10 µM was -4.79%.
For `CSc1nccn1-c1cccc(C(=O)NCCCN2CCOCC2)c1`, the cytotoxicity at 10 µM was -4.74%.
`CN1CCCN(C(=O)NCc2csc(Br)c2)CC1` gave a cytotoxicity at 10 µM of -5.85%.
In the case of `CCOCC(O)CN1CCN(C(=O)Cc2ccc(C)nc2)CC1` (stereo unspecified), the cytotoxicity at 10 µM is reported as -4.97%.
`CN(Cc1cnn(C)c1)C(=O)NC1CCN(c2ncccn2)CC1` showed a cytotoxicity at 10 µM of -5.82%.
Compound `COc1ncccc1NC(=O)C1CCS(=O)(=O)C1` (stereo unspecified) has a cytotoxicity at 10 µM of -4.48%.
Compound `CN(CCNC(=O)c1scnc1Cl)c1ccccc1` has a cytotoxicity at 10 µM of 6.88%.
`CC(C)c1nnc2n1CCN(C(=O)c1ccc(OCC(N)=O)cc1)C2` gave a cytotoxicity at 10 µM of -4.84%.
Compound `c1cc(CNc2cnc(C3CCCN3)cn2)ccn1` (stereo unspecified) has a cytotoxicity at 10 µM of -6.77%.
Compound `O=C(Cc1ccccc1)N1CC[C@H]2[C@@H]1CCC(=O)N2Cc1ccncc1` has a cytotoxicity at 10 µM of 3.07%.
With `CN(C)CCN1C[C@@H]2CN(C(=O)c3ccsc3)C[C@@H]2C1=O` the cytotoxicity at 10 µM was -7.79%.
`Cc1ccc(N2CCC3(CCC(=O)N3Cc3ccncc3)CC2)nn1` gave a cytotoxicity at 10 µM of -110%.
Work on `Cn1cc(C(=O)N[C@@H]2CN(Cc3cccnc3)[C@@H]3CCCO[C@@H]32)cn1` yielded a cytotoxicity at 10 µM of 1.18%.
`O=C(N1CCCC1)N1CCC[C@]2(C[C@@H](Oc3ncccc3F)CO2)C1` showed a cytotoxicity at 10 µM of -0.269%.
`CN(C)C(=O)CN1CCc2ncnc(N(C)C)c2CC1` gave a cytotoxicity at 10 µM of -93.2%.
For `COCCN1CC[C@@H]2O[C@H](COCc3csc(C)n3)CC[C@@H]21`, the cytotoxicity at 10 µM was -76.7%.
`CN(C)[C@@H]1CCN(C(=O)Cc2ccc(F)cc2)[C@H]1Cc1cnn(C)c1` gave a cytotoxicity at 10 µM of 4.58%.
With `O=C(Cc1ccccn1)NCC1OCCc2cn(CC3CC3)nc21` (stereo unspecified) the cytotoxicity at 10 µM was 7.51%.
In the case of `CC1(C)CC(n2cc3nc(N)[nH]cc-3c2=O)CC(C)(C)N1`, the cytotoxicity at 10 µM is reported as -12.8%.
With `CC(C)=CCN1C[C@@H]2CC[C@H]1CN(C(=O)c1c[nH]c(=O)c(Cl)c1)C2` the cytotoxicity at 10 µM was -14.5%.
`O=c1occ(CN2CCOCC2)c(O)c1CN1CCOCC1` gave a cytotoxicity at 10 µM of -12.1%.
With `CC(C)n1c(=O)[nH]c2cn(-c3ccc(F)cc3)c(=O)n21` the cytotoxicity at 10 µM was -7.74%.
